This note sets out measurements from paper PMC3897123 (MedChemComm, 2013).

One series deals with T1, Nox1 (Homo sapiens, UniProt Q9Y5S8).
T1 sequence (Q9Y5S8 1-564): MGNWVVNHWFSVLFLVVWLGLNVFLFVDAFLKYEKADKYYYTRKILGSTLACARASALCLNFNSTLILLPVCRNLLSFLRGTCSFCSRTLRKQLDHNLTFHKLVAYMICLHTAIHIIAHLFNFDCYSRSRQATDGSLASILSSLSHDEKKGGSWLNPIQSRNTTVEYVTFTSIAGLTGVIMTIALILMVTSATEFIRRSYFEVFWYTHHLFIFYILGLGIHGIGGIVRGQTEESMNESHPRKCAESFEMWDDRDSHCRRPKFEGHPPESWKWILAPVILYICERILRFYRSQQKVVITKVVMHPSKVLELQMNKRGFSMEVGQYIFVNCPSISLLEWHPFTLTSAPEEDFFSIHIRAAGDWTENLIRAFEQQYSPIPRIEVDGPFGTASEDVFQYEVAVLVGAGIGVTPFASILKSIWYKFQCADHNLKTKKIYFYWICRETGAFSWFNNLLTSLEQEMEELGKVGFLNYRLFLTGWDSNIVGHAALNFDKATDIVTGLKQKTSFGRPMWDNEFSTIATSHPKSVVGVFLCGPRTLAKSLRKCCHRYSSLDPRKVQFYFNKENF
T1 sequence (P13498 2-195 partner limits assumed): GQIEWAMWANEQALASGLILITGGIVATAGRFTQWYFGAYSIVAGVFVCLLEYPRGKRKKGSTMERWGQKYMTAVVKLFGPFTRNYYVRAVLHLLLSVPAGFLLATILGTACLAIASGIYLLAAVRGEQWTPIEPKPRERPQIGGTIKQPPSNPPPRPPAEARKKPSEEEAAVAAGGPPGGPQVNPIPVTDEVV
The series is classed as cell-based. Conditions: for Nox1 activity (in words): summary of Table 1.

Series [1] concerns the target T2, Nox2 (Homo sapiens, UniProt P04839).
T2 sequence (P04839 2-570 limits assumed): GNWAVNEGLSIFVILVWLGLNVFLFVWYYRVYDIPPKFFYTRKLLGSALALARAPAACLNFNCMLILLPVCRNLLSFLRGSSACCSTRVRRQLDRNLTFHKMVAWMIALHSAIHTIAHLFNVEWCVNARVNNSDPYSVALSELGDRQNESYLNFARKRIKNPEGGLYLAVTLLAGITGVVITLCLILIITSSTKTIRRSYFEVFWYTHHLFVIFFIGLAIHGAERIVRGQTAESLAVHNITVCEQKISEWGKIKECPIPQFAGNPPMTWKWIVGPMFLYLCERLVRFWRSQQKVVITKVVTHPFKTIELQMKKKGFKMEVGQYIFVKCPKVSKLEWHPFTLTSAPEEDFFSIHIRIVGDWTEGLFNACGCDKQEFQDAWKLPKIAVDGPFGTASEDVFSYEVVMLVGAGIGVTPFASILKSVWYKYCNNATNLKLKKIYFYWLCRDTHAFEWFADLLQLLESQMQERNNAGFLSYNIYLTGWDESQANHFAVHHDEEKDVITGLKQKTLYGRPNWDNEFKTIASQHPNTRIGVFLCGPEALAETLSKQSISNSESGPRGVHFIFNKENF
T2 sequence (P13498 2-195 partner limits assumed): T1 sequence (P13498 2-195 partner limits assumed)
Kind of series: L-012 chemiluminescence assay of O2•− generation in whole COS-Nox2 cells. The class given is cell-based. The method, boiled down: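 Stable Nox2-transfected COS cells, stimulated with 5 μM PMA; O2•− is detected by L-012 chemiluminescence. The primary screen of library compounds ran at 100, 50, 25 and 12.5 μM. Follow-up concentration–response data are expressed as % of vehicle control (mean ± SEM of 3–7 independent experiments), and IC50 is extrapolated from the curve slope.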

Series [2] has as its target T2, Nox2. Briefly: Amplex Red assay of ROS generation in whole COS-Nox2 cells. The class given is cell-based. The method, boiled down:
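Whole COS-Nox2 cells stimulated with 5 μM PMA, with SOD added to convert O2•− to H2O2. H2O2 is read by Amplex Red fluorescence across a concentration range of test compound. Activity is expressed as % of vehicle control, as mean ± SEM of 3–7 independent experiments; IC50 is derived from the concentration–response curve.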

The subject of the next series is cell viability. Kind of series: CytoTox-Glo cell viability assay. The class given is cell-based. Conditions: only at the highest concentration tested.
For the next series, the target named is T3, Nox5 (Homo sapiens, UniProt Q96PH1).
T3 sequence (Q96PH1 1-765): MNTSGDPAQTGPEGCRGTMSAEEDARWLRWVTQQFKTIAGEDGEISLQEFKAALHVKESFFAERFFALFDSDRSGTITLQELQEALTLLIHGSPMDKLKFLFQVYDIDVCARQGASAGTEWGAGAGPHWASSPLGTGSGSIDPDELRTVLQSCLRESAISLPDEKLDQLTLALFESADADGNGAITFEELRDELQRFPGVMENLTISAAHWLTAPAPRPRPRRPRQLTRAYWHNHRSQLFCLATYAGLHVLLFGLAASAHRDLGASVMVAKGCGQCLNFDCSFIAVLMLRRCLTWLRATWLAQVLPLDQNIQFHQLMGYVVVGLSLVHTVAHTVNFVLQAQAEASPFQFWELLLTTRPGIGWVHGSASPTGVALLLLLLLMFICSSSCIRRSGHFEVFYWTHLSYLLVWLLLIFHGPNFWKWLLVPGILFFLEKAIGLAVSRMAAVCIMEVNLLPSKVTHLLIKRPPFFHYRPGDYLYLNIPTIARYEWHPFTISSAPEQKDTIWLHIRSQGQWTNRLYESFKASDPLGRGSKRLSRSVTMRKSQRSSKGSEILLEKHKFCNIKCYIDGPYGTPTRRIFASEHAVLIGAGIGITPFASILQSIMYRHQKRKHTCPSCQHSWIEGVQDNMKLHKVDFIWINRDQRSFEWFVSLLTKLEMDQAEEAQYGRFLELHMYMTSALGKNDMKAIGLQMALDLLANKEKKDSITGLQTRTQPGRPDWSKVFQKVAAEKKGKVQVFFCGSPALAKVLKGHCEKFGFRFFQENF
Kind of series: L-012 assay of Nox5 activity in HEK-Nox5 cells. The series is classed as cell-based. Conditions: summary of Table 1.

Another series addresses T4, Nox4 (Homo sapiens, UniProt Q9NPH5).
T4 sequence (Q9NPH5 1-578): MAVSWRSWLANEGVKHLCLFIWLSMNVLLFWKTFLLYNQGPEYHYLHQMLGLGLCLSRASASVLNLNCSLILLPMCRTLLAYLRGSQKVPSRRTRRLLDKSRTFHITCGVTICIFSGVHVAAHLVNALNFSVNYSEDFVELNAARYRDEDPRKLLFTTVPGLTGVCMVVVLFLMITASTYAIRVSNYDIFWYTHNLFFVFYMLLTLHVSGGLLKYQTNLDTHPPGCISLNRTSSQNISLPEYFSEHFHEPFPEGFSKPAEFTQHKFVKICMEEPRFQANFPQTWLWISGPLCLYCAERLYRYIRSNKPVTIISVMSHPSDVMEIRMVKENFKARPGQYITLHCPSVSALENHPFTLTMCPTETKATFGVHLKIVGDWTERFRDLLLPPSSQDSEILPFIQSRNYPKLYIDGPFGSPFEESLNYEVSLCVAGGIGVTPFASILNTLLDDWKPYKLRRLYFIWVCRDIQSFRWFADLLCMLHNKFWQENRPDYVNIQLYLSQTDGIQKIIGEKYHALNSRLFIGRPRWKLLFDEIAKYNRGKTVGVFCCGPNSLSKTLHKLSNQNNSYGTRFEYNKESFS
T4 sequence (P13498 2-195 partner limits assumed): T1 sequence (P13498 2-195 partner limits assumed)
Kind of series: Amplex Red assay of constitutive Nox4 activity. Conditions: for Nox4 activity (in words): Amplex Red, COS-Nox4 cells. The class given is cell-based. The method, boiled down: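 Transiently transfected COS-Nox4 cells, unstimulated (constitutive activity), pretreated with various test compound concentrations for 15 min. The initial rate of H2O2 production is read by Amplex Red fluorescence. Results are given as % of vehicle control, mean ± SEM of 3–7 independent experiments; IC50 comes from the concentration–response curve.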

Series [3] concerns the target T2, Nox2. Briefly: Cell-free Nox2 activity in lysed COS-Nox2 cells. The series is classed as biochemical. Conditions: 6.3 μM compound; COS-Nox2 cell lysate, 130 μM LiDS, 180 μM NADPH. The procedure, abridged:
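Cell-free system: COS-Nox2 cell lysate is preincubated with test compound for 15 min at 25 °C. Subunits are assembled with 130 μM LiDS, and the reaction is started with 180 μM NADPH. O2•− is measured as the initial linear rate of SOD-inhibitable cytochrome C reduction, in nmol O2•− per min per 10^7 cell equivalents.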

The structures appear in SMILES notation.

Regarding `C=C(C)C[C@H]1[C@H]2c3c(Br)cccc3[C@H](CC2(C)C)N1S(C)(=O)=O` [Compound 14a], at Nox1, the IC50 was over 100 µM.
Consider `C=C(C)C[C@@H]1N[C@H]2CC(C)(C)[C@@H]1c1c(-c3cccnc3)cccc12` [Compound 12d], for which the IC50 at Nox2 [1] and against Nox2 [2] was over 100 µM each time.
As to `CC(C)C[C@@H]1N[C@H]2CC(C)(C)[C@@H]1c1c(Br)cccc12` [Compound 13], the “Nox1 activity (in words)” value on Nox1 is given as “retained inhibitory activity”. For the same molecule, in the series with cell viability, the “Effect on cell viability” value is reported as “effect on cell viability”. The “Nox2 inhibitory activity (in words)” value on Nox2 [1] (text summary of Table 1 (Amplex Red and L-012 assays)) is “retained inhibitory activity”. In addition, on Nox5, the “Nox5 activity (in words)” value is recorded as “retained inhibitory activity”.
On Nox4, `C=C(C)C[C@H]1[C@H]2c3c(Br)cccc3[C@H](CC2(C)C)N1S(=O)(=O)c1ccc(F)cc1` [Compound 14b] gave an IC50 of over 100 µM.
For `C=C(C)C[C@H]1[C@H]2c3c(-c4ccc(Cl)c(Cl)c4)cccc3[C@H](CC2(C)C)N1Cc1ccc2c(c1)OCO2` [Compound 12b], at Nox4, the concentration for half-maximal inhibition (IC50) is over 100 µM.
Take `C=C(C)C[C@@H]1N[C@H]2CC(C)(C)[C@@H]1c1ccccc12` [Compound 8]: the “Activity in primary screen” value on Nox2 [1] (UPCMLD library screen at 100, 50, 25, and 12.5 μM, L-012, COS-Nox2 cells) was “inactive”. This molecule also had a concentration for half-maximal inhibition (IC50) against Nox4 of over 100 µM.
With `C=C(C)C[C@H]1[C@H]2c3c(Br)cccc3[C@H](CC2(C)C)N1Cc1c[nH]c2ccccc12` [Compound 11c], the IC50 against Nox4 was over 100 µM.
For the molecule `C=C(C)C[C@H]1[C@H]2c3c(Br)cccc3[C@H](CC2(C)C)N1CCCCC` [Compound 11g], at Nox1, the “Nox1 activity (in words)” value is on record as “virtually no effect”. Moreover, the “Nox5 activity (in words)” value at Nox5 was “virtually no effect”. Besides, the “Nox4 activity (in words)” value at Nox4 was “virtually no effect”.
For the molecule `C=C(C)C[C@H]1[C@H]2c3c(Br)cccc3[C@H](CC2(C)C)N1Cc1cccs1` [Compound 11h], on Nox1, the “Nox1 activity (in words)” value was “virtually no effect”. The “Nox5 activity (in words)” value on Nox5 is “virtually no effect”. For the same molecule, on Nox4, the IC50 is over 100 µM and the “Nox4 activity (in words)” value was “virtually no effect”.
As for `C=C(C)C[C@H]1[C@H]2c3c(Br)cccc3[C@H](CC2(C)C)N1Cc1ccnc2ccccc12` [Compound 11b], the IC50 against Nox4 is over 100 µM.
For the molecule `C=C(C)C[C@@H]1N[C@H]2CC(C)(C)[C@@H]1c1c(Br)cccc12` [Compound 7], on Nox2 [3], the “LiDS-stimulated O2•− generation” value is on record as “almost non-stimulated levels”. Moreover, in the series on cell viability, the “Effect on cell viability” value is reported as “effect on cell viability”.

As a reminder, the IC50 is the midpoint of a concentration-inhibition curve.
